One experiment concerns the target Adenosine receptor A2a (Homo sapiens, UniProt P29274). Nature of the experiment: Displacement of [3H]-ZM241385 from human adenosine A2A receptor expressed in CHO cell membranes after 60 mins by scintillation counting analysis. A digest of the protocol:
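Membranes from transfected CHO cells in 50 mM Tris HCl, 10 mM MgCl2, pH 7.4, at 50 µg protein/assay. [3H]ZM241385 2 nM with 6-8 competitor concentrations, 60 min at 4 °C. Non-specific binding defined with 1 µM ZM241385. Filtered on GF/B, bound radioactivity counted. Ki via Cheng-Prusoff, n=3-6, mean ± SEM.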

Another experiment deals with T1, Adenosine receptor A1 (Homo sapiens, UniProt P30542).
T1 sequence (P30542 whole entry): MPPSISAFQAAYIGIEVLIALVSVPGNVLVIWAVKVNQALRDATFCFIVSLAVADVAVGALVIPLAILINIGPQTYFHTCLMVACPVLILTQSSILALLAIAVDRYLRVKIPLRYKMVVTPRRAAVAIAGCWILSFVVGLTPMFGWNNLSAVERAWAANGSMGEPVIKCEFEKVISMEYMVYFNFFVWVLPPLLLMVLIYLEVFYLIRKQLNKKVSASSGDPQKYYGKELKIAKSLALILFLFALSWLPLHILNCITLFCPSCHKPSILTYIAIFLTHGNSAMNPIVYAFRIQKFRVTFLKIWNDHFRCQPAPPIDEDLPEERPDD
Kind of experiment: (§1) Displacement of [3H]-DPCPX from human adenosine A1 receptor expressed in CHO cell membranes after 120 mins by scintillation counting analysis. A digest of the protocol:
(§2)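 Membranes from transfected CHO cells in 50 mM Tris HCl pH 7.4 at 50 µg protein/assay, pretreated with adenosine deaminase 2 IU/ml. [3H]DPCPX 1 nM against 6-8 antagonist concentrations, 120 min at 25 °C. Non-specific binding defined with 1 µM DPCPX. GF/B filtration, then scintillation counting. Ki by Cheng-Prusoff, n=3-6, mean ± SEM.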

The target of experiment [1] is T2, Adenosine receptor A1 (Homo sapiens) (UniProt P30542).
T2 sequence (whole entry): T1 sequence (P30542 whole entry)
Described as §1. More on the design: concentration or dose not given beside the values. A digest of the protocol:
as §2

The target in experiment [2] is T3, Adenosine receptor A3 (Homo sapiens) (UniProt P0DMS8).
T3 sequence (whole entry): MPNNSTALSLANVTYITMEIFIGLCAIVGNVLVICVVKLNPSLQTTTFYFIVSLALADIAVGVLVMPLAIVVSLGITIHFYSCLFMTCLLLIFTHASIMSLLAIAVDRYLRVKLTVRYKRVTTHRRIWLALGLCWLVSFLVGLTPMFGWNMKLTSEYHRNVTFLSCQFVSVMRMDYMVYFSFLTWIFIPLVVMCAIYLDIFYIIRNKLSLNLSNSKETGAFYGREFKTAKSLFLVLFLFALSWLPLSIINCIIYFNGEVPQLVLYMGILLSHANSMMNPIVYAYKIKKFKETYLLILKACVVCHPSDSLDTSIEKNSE
Nature of the experiment: Antagonist activity at human adenosine A3 receptor expressed in CHO cells assessed as inhibition of Cl-IB-MECA-mediated suppression of forskolin-induced cyclic-AMP accumulation by scintillation counting analysis in presence of [3H]-cyclic AMP. It is filed as cell-based. Put shortly: (§3)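 Preincubated at 37 °C. A2B: antagonism of NECA (100 nM)-stimulated cAMP. A3: forskolin 1 µM plus Cl-IB-MECA (100 nM). Stopped with cold 6% TCA, then ether-extracted. cAMP measured by competition protein binding with [3H]cAMP. KB derived by modified Cheng-Prusoff (Leff and Dougall), mean ± SEM.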

Another experiment addresses T4, Adenosine receptor A3 (Homo sapiens, UniProt P0DMS8).
T4 sequence (P0DMS8 whole entry): T3 sequence (whole entry)
Kind of experiment: (§4) Displacement of [3H]-MRE3008F20 from human adenosine A3 receptor expressed in CHO cell membranes after 120 mins by scintillation counting analysis. A digest of the protocol: (§5)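 Membranes from transfected CHO cells in 50 mM Tris HCl, 10 mM MgCl2, 1 mM EDTA, pH 7.4, at 50 µg protein/assay. [3H]MRE3008F20 1 nM with 6-8 ligand concentrations, 120 min at 4 °C. Non-specific binding defined with 1 µM MRE3008F20. GF/B filtration, then scintillation counting. Ki by Cheng-Prusoff, n=3-6, mean ± SEM.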
On the technique in general: Loss of bound radioactivity is the signal in a displacement assay; it reports binding, not function.

Experiment [3] concerns the target T5, Adenosine receptor A2b (Homo sapiens) (UniProt P29275).
T5 sequence (whole entry): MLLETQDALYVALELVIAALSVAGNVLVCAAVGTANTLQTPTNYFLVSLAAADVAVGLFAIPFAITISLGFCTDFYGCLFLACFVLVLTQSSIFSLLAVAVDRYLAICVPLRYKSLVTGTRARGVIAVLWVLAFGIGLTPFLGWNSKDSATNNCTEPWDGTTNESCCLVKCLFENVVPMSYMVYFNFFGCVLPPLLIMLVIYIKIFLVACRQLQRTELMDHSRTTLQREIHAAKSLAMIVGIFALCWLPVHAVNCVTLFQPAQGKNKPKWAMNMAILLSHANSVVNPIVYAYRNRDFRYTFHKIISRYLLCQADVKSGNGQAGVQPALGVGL
Nature of the experiment: Antagonist activity at human adenosine A2B receptor expressed in CHO cells assessed as inhibition of NECA-stimulated cyclic AMP production by scintillation counting analysis in presence of [3H]-cyclic AMP. It is filed as cell-based. More on the design: inhibition: concentration or dose not given beside the values. As to conditions: for inhibition: concentration not given here. A digest of the protocol:
as §3

The target of experiment [4] is T3, Adenosine receptor A3 (Homo sapiens). The description is as §4. A digest of the protocol:
as §5

Sequence of Adenosine receptor A2a (P29274 whole entry): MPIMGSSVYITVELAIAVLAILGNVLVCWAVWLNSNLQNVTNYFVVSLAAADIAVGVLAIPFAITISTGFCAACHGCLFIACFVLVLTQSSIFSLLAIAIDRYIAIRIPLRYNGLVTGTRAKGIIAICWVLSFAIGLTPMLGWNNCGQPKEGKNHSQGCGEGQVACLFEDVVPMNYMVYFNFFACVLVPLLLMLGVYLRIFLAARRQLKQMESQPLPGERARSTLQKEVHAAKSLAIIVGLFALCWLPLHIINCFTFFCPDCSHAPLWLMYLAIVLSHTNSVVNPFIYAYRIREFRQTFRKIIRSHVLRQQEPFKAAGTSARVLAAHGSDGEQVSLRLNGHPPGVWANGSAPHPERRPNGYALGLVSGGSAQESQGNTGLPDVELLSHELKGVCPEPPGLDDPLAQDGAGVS

For the compound `Cn1cc2c(nc(N=C(Nc3ccc(C#N)cc3)Nc3ccc(C#N)cc3)n3nc(-c4ccco4)nc23)n1`, the Ki on Adenosine receptor A2a is more than 1000 nM; at Adenosine receptor A1, more than 1000 nM; at Adenosine receptor A3 it was 30 nM. Besides, the inhibition (at Adenosine receptor A2a; in experiment [1]; in experiment [3]) was 1% throughout. Besides, the Kb is 33 nM in experiment [2] and more than 1000 nM in experiment [3].
As for `Cn1cc2c(nc(N=C(Nc3ccc(F)cc3)Nc3ccc(F)cc3)n3nc(-c4ccco4)nc23)n1`, the inhibition constant Ki at Adenosine receptor A2a was more than 1000 nM; on Adenosine receptor A1 it was more than 1000 nM; at Adenosine receptor A3, 122 nM. Further, the values for the inhibition (on Adenosine receptor A2a; in experiment [1]; in experiment [3]) were 16%, 1% and 1%, respectively. For the same compound, the results for the Kb in experiment [2] and in experiment [3] were 129 nM and more than 1000 nM, respectively.
Regarding `Cn1cc2c(nc(N=C(Nc3ccc(Br)cc3)Nc3ccc(Br)cc3)n3nc(-c4ccco4)nc23)n1`, the inhibition constant (Ki) on Adenosine receptor A2a is more than 1000 nM; at Adenosine receptor A1, more than 1000 nM; at Adenosine receptor A3 it was 345 nM. For the same compound, the figures for the inhibition (on Adenosine receptor A2a; in experiment [1]; in experiment [3]) were 10%, 1% and 1%, respectively. Moreover, the figures for the Kb in experiment [2] and in experiment [3] were 362 nM and more than 1000 nM, respectively.
In the case of `Cn1cc2c(nc(N=C(Nc3ccc(Cl)cc3)Nc3ccc(Cl)cc3)n3nc(-c4ccco4)nc23)n1`, the Ki at Adenosine receptor A2a was more than 1000 nM; on Adenosine receptor A1, more than 1000 nM; on Adenosine receptor A3, 71 nM. Also, the inhibition on Adenosine receptor A2a was 11%; in experiment [1], 8%; in experiment [3], 2%. For the same compound, the antagonist equilibrium constant (Kb) in experiment [2] is 63 nM; in experiment [3], more than 1000 nM.
As to `Cc1ccc(NC(=Nc2nc3nn(C)cc3c3nc(-c4ccco4)nn23)Nc2ccc(C)cc2)cc1`, the Ki at Adenosine receptor A2a is more than 1000 nM; on Adenosine receptor A1, more than 1000 nM; at Adenosine receptor A3, 63 nM. For the same compound, the inhibition on Adenosine receptor A2a amounted to 1%; in experiment [1], 6%; in experiment [3], 3%. Further, the Kb in experiment [2] was 57 nM; in experiment [3] it was more than 1000 nM.
As for `COc1ccc(NC(=Nc2nc3nn(C)cc3c3nc(-c4ccco4)nn23)Nc2ccc(OC)cc2)cc1`, the Ki was more than 1000 nM at Adenosine receptor A2a, more than 1000 nM at Adenosine receptor A1 and 42 nM at Adenosine receptor A3. For the same compound, the inhibition at Adenosine receptor A2a was found to be 1%; in experiment [1], 7%; in experiment [3], 4%. The Kb in experiment [2] is 42 nM; in experiment [3], more than 1000 nM.
On to `Cn1cc2c(nc(N=C(Nc3cccc(C(F)(F)F)c3)Nc3cccc(C(F)(F)F)c3)n3nc(-c4ccco4)nc23)n1`, for which the inhibition constant Ki was more than 1000 nM on Adenosine receptor A2a, more than 1000 nM at Adenosine receptor A1 and 520 nM at Adenosine receptor A3. For the same compound, the results for the inhibition (at Adenosine receptor A2a; in experiment [1]; in experiment [3]) were 1%, 3% and 2%, respectively. In addition, the Kb in experiment [2] is 537 nM; in experiment [3], more than 1000 nM.
With `Cn1cc2c(nc(N=C(Nc3ccccc3)Nc3ccccc3)n3nc(-c4ccco4)nc23)n1`, the results for the Ki on Adenosine receptor A2a, at Adenosine receptor A1 and at Adenosine receptor A3 were more than 1000 nM, more than 1000 nM and 79 nM, respectively. Further, the inhibition is 2% at Adenosine receptor A2a, 10% in experiment [1] and 1% in experiment [3]. For the same compound, the figures for the Kb in experiment [2] and in experiment [3] were 67 nM and more than 1000 nM, respectively.
As for `Cn1cc2c(nc(N=C(NC3CCCCC3)NC3CCCCC3)n3nc(-c4ccco4)nc23)n1`, the Ki on Adenosine receptor A2a was more than 1000 nM; on Adenosine receptor A1 it was more than 1000 nM; at Adenosine receptor A3 it was 29 nM. Besides, the inhibition on Adenosine receptor A2a was 3%; in experiment [1] it was 25%; in experiment [3], 4%. Also, the Kb in experiment [2] was 32 nM; in experiment [3], more than 1000 nM.
`COc1cccc(NC(=Nc2nc3nn(C)cc3c3nc(-c4ccco4)nn23)Nc2cccc(OC)c2)c1`: the Ki on Adenosine receptor A2a is more than 1000 nM; at Adenosine receptor A1 it was more than 1000 nM; on Adenosine receptor A3, 155 nM. The inhibition at Adenosine receptor A2a stood at 18%; in experiment [1] it was 1%; in experiment [3], 1%. In addition, the antagonist equilibrium constant (Kb) in experiment [2] is 141 nM; in experiment [3] it was more than 1000 nM.
Consider `CCN/C(=N\c1nc2nn(C)cc2c2nc(-c3ccco3)nn12)NCCCN(C)C`, for which the Ki at Adenosine receptor A2a, at Adenosine receptor A1 and at Adenosine receptor A3 was more than 1000 nM in each case. Moreover, the inhibition was 3% at Adenosine receptor A2a; 22% in experiment [1]; 3% in experiment [2] (concentration not given here); 19% in experiment [4]; 1% in experiment [3]. Besides, the antagonist equilibrium constant (Kb) in experiment [2] and in experiment [3] was more than 1000 nM each time.
As for `CC(C)NC(=Nc1nc2nn(C)cc2c2nc(-c3ccco3)nn12)NC(C)C`, the Ki on Adenosine receptor A2a is more than 1000 nM; at Adenosine receptor A1, more than 1000 nM; on Adenosine receptor A3 it was 33 nM. The results for the inhibition (on Adenosine receptor A2a; in experiment [1]; in experiment [3]) were 1%, 4% and 3%, respectively. In addition, the Kb in experiment [2] is 36 nM; in experiment [3], more than 1000 nM.
In the case of `Cn1cc2c(nc(N=C(Nc3cccc(Cl)c3)Nc3cccc(Cl)c3)n3nc(-c4ccco4)nc23)n1`, the results for the Ki on Adenosine receptor A2a, at Adenosine receptor A1 and on Adenosine receptor A3 were more than 1000 nM, more than 1000 nM and 89 nM, respectively. Also, the inhibition worked out at 1% on Adenosine receptor A2a, 17% in experiment [1] and 1% in experiment [3]. Moreover, the Kb was 74 nM in experiment [2] and more than 1000 nM in experiment [3].
Turning to `Cn1cc2c(nc(N=C(Nc3ccc([N+](=O)[O-])cc3)Nc3ccc([N+](=O)[O-])cc3)n3nc(-c4ccco4)nc23)n1`, the Ki at Adenosine receptor A2a is more than 1000 nM; on Adenosine receptor A1 it was more than 1000 nM; on Adenosine receptor A3 it was 18 nM. The inhibition (at Adenosine receptor A2a; in experiment [1]; in experiment [3]) was 1% throughout. Besides, the figures for the antagonist equilibrium constant (Kb) in experiment [2] and in experiment [3] were 13 nM and more than 1000 nM, respectively.

The term Ki denotes the equilibrium dissociation constant of an inhibitor or competing ligand from its target. As a reminder, the inhibition is the drop in the measured response relative to a control, in per cent. As usually defined, the Kb is the affinity of an antagonist, worked out from how it opposes an agonist.
